This note sets out measurements from ChEMBL document CHEMBL1154081, “Synthesis of uracil nucleotide analogs with a modified, acyclic ribose moiety as P2Y(2) receptor antagonists” (Bioorg Med Chem, 2009).

pEC50, pIC50: −log10 of the molar value.

As a reminder, the inhibition is the share of the control response that was lost under treatment. In general, pIC50 refers to −log10 of the IC50, conventionally taken in molar units. The term pEC50 denotes −log10 of the EC50, conventionally taken in molar units.

Common to all, as to format: functional, cell-based
In assay [1] the target is P2Y purinoceptor 2 (Mus musculus) (UniProt P35383). The assay is described as follows: (§1) Antagonist activity at mouse P2Y2 receptor expressed in NG108-15 hybrid cells assessed as inhibition of 1 uM UTP-induced intracellular calcium release preincubated 30 mins before UTP challenge by fluorescence assay. The method, boiled down: (§2)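 Oregon Green-loaded NG108-15 cells in Krebs–HEPES pH 7.4, 17,000 cells/well, preincubated at 37 °C for at least 30 min with two concentrations of test compound. UTP agonist then injected, and the inhibition of the intracellular Ca2+ fluorescence rise was measured at 520 nm. Quadruplicate determinations.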
Sequence of P2Y purinoceptor 2 (Mus musculus) (P35383 whole entry): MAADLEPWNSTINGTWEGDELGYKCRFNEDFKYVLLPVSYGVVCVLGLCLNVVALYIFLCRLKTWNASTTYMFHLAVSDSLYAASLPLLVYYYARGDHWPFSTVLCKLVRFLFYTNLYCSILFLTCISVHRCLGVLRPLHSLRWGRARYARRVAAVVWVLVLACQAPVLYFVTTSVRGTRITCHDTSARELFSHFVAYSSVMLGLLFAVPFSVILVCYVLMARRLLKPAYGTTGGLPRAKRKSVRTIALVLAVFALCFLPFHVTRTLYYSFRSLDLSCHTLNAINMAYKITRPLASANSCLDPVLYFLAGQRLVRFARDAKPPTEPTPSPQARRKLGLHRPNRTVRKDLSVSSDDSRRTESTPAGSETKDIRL
(A change in cytosolic calcium serves as a functional read-out for many receptors and channels.)

The target in assay [2] is T1, P2Y purinoceptor 2 (Mus musculus, UniProt P35383). Described as §1. In short, it runs like this: as §2
T1 sequence (P35383 whole entry): as above
For assay [3], the target named is T1, P2Y purinoceptor 2. The assay is described as follows: Antagonist activity at mouse P2Y2 receptor expressed in NG108-15 hybrid cells assessed as inhibition of 3 uM UTP-induced intracellular calcium release preincubated 30 mins before UTP challenge by fluorescence assay. In short, it runs like this: as §2
Assay [4] addresses T1, P2Y purinoceptor 2. As to the kind of experiment: Agonist activity at mouse P2Y2 receptor expressed in NG108-15 hybrid cells assessed as increase in intracellular calcium release by fluorescence assay. In short, it runs like this:
(§3)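 NG108-15 cells (mouse neuroblastoma × rat glioma; endogenous P2Y2, no P2Y4) grown in DMEM with 10% FBS, penicillin/streptomycin and HAT. Cells loaded 1 h at 25 °C with shaking, with the Ca2+ fluorophore Oregon Green. Cells rinsed twice in Krebs–HEPES pH 7.4 and plated at 17,000 cells/well. Compound in buffer injected, then fluorescence read at 520 nm over 60 × 0.4 s. Quadruplicate points.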

Assay [5] concerns the target P2Y purinoceptor 2 (Mus musculus) (UniProt P35383). As to the kind of experiment: Agonist activity at mouse P2Y2 receptor expressed in NG108-15 hybrid cells assessed as increase in intracellular calcium release at 100 uM by fluorescence assay relative to UTP. The method, boiled down: as §3

Turning to `O=c1ccn(CCOP(=O)(O)O)c(=O)[nH]1`, the inhibition in assay [1] turned out to be 22%. Further, the pIC50 at P2Y purinoceptor 2 [2] was under 3.30. Regarding `O=c1ccn(CCOP(=O)(O)OP(=O)(O)OP(=O)(O)O)c(=O)[nH]1`, the inhibition in assay [1] stood at 60%. Besides, the pIC50 on P2Y purinoceptor 2 [2] (ng108-15) is at least 3.30. Take `O=c1ccn(COCCCOP(=O)(O)OP(=O)(O)OP(=O)(O)O)c(=O)[nH]1`: the pIC50 at P2Y purinoceptor 2 [2] is 3.58. Same read-out and setting: in the case of `O=c1ccn(COCCCOP(=O)(O)O)c(=O)[nH]1` it was 3.47. On to `O=c1ccn(CCCP(=O)(O)OP(=O)(O)OP(=O)(O)O)c(=O)[nH]1`, for which, in assay [1], the inhibition was 52%. Besides, the pIC50 on P2Y purinoceptor 2 [2] is 3.30. With `O=c1ccn(CCCCOP(=O)(O)OP(=O)(O)OP(=O)(O)O)c(=O)[nH]1`, the pIC50 on P2Y purinoceptor 2 [3] is 3.22.

On to `O=c1ccn([C@@H]2O[C@H](COP(=O)(O)OP(=O)(O)OP(=O)(O)O)[C@@H](O)[C@H]2O)c(=O)[nH]1` [URIDINE TRIPHOSPHATE], for which the negative logarithm of the EC50 (pEC50) on P2Y purinoceptor 2 [4] was 5.90. Also, the pIC50 at P2Y purinoceptor 2 [2] is 5.82. In addition, the Activity in assay [5] amounted to 40%. Regarding `O=c1ccn(COCCOP(=O)(O)OP(=O)(O)OP(=O)(O)O)c(=O)[nH]1`, the inhibition in assay [1] is 16%. On P2Y purinoceptor 2 [2], the pIC50 was under 3.30.

Regarding `O=c1ccn(CCCCCP(=O)(O)OP(=O)(O)O)c(=O)[nH]1`, the inhibition in assay [1] worked out at 55%. At P2Y purinoceptor 2 [2], the pIC50 is 3.30. Consider `O=c1ccn(CCCCCOP(=O)(O)O)c(=O)[nH]1`, for which the pIC50 on P2Y purinoceptor 2 [2] is 3.57. Still for that read-out and setting: for `O=c1ccn(CCCCP(=O)(O)OP(=O)(O)OP(=O)(O)O)c(=O)[nH]1` the value was 4.04. With `O=c1ccn(CCCCOP(=O)(O)O)c(=O)[nH]1`, the inhibition in assay [1] was 60%. At P2Y purinoceptor 2 [2] (ng108-15), the pIC50 is at least 3.30.

Take `O=c1ccn(CCCCCOP(=O)(O)OP(=O)(O)OP(=O)(O)O)c(=O)[nH]1`: the inhibition in assay [1] was 50%. The negative-log IC50 (pIC50) at P2Y purinoceptor 2 [2] is 3.30.

Consider `O=c1ccn(CCCCCP(=O)(O)OP(=O)(O)OP(=O)(O)O)c(=O)[nH]1`, for which, at P2Y purinoceptor 2 [2], the pIC50 was 3.78. For the molecule `O=c1ccn(COCCOP(=O)(O)O)c(=O)[nH]1`, the inhibition in assay [1] came to 16%. Moreover, the pIC50 at P2Y purinoceptor 2 [2] is under 3.30.
